Test results from ChEMBL document CHEMBL5331136, “Design, Synthesis, and Biological Evaluation of Novel Spiro Imidazobenzodiazepines to Identify Improved Inhaled Bronchodilators” (J Med Chem, 2023).
Values after ≈ are worked out from the molar mass of the structure shown. Active and inactive are the calls of the source. No cut-off for these calls is given here.

Tested on: not listed separately
Assay: Aqueous solubility of the compound at […] under shaking condition for 24 hrs by UV absorbance based analysis
Format: physicochemical
Details: buffer, 24 h

Compound	solubility
CCOC(=O)c1ncn2c1C1(CCC1)N=C(c1ccccc1F)c1cc(Br)ccc1-2	0.186 mM (≈ 87.1 µg/mL)
O=C1Nc2ccc(Br)cc2C(c2ccccc2F)=NC12CCCC2	0.098 mM (≈ 38 µg/mL)
O=C(O)c1ncn2c1C1(CCCC1)N=C(c1ccccc1F)c1cc(Br)ccc1-2	46.7 mM (≈ 21200 µg/mL)
O=C(O)c1ncn2c1C1(CC1)N=C(c1ccccc1F)c1cc(Br)ccc1-2	8.2 mM (≈ 3500 µg/mL)
O=C(O)c1ncn2c1C1(CC1)N=C(c1ccccc1F)c1cc(Cl)ccc1-2	36.2 mM (≈ 13800 µg/mL)
O=C1Nc2ccc(Cl)cc2C(c2ccccc2F)=NC12CC2	0.039 mM (≈ 12.3 µg/mL)
C#Cc1ccc2c(c1)C(c1ccccc1F)=NC1(CC1)C1C(C(=O)OCC)N=CN21 (centres undefined)	0.053 mM (≈ 21.3 µg/mL)
CCOC(=O)c1ncn2c1C1(CCCC1)N=C(c1ccccc1F)c1cc(Br)ccc1-2	0.144 mM (≈ 69.5 µg/mL)
O=C(O)c1ncn2c1C1(CCCCC1)N=C(c1ccccc1F)c1cc(Br)ccc1-2	46.9 mM (≈ 22000 µg/mL)
O=C(O)c1ncn2c1C1(CC1)N=C(c1ccccc1F)c1ccccc1-2	15.1 mM (≈ 5240 µg/mL)
CCOC(=O)c1ncn2c1C(C)(C)N=C(c1ccccc1F)c1cc(Br)ccc1-2	0.103 mM (≈ 47 µg/mL)
O=C(O)c1ncn2c1C1(CCC1)N=C(c1ccccc1F)c1cc(Br)ccc1-2	58.7 mM (≈ 25800 µg/mL)
O=C(O)c1ncn2c1C1(CC1)N=C(c1ccccc1F)c1cc(C3CC3)ccc1-2	12.8 mM (≈ 4960 µg/mL)

Tested on: HEK293
Assay: Cytotoxicity against HEK293 cells assessed as lethal dose measured after 18 hrs by CellTiter-Glo assay
Format: functional
Details: Homo sapiens, read-out: LD50 (the source's name)
Outline: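 HEK293T cells grown in DMEM/high glucose with NEAA, HEPES, pen/strep, 10% heat-inactivated FBS. Plated 15,000 cells/well, then 4 h at 37 °C, 5% CO2. Compound added as 1:3 serial dilutions, top final concentration 300 µM. After 18 h, read luminescence by CellTiter-Glo. DMSO negative control, aminoketone positive control. Three independent experiments in quadruplicate, variable-slope nonlinear regression.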

Compound	CC50
CCOC(=O)c1ncn2c1C1(CCC1)N=C(c1ccccc1F)c1cc(Br)ccc1-2	> 120 µM
O=C1Nc2ccc(Br)cc2C(c2ccccc2F)=NC12CCCC2	> 120 µM
O=C(O)c1ncn2c1C1(CCCC1)N=C(c1ccccc1F)c1cc(Br)ccc1-2	> 300 µM
O=C(O)c1ncn2c1C1(CC1)N=C(c1ccccc1F)c1cc(Br)ccc1-2	> 300 µM
O=C(O)c1ncn2c1C1(CC1)N=C(c1ccccc1F)c1cc(Cl)ccc1-2	> 300 µM
O=C1Nc2ccc(Cl)cc2C(c2ccccc2F)=NC12CC2	> 150 µM
C#Cc1ccc2c(c1)C(c1ccccc1F)=NC1(CC1)C1C(C(=O)OCC)N=CN21 (centres undefined)	> 150 µM
CCOC(=O)c1ncn2c1C1(CCCC1)N=C(c1ccccc1F)c1cc(Br)ccc1-2	106 µM
O=C(O)c1ncn2c1C1(CCCCC1)N=C(c1ccccc1F)c1cc(Br)ccc1-2	> 300 µM
O=C(O)c1ncn2c1C1(CC1)N=C(c1ccccc1F)c1ccccc1-2	> 300 µM
CCOC(=O)c1ncn2c1C(C)(C)N=C(c1ccccc1F)c1cc(Br)ccc1-2	> 150 µM
O=C(O)c1ncn2c1C1(CCC1)N=C(c1ccccc1F)c1cc(Br)ccc1-2	> 300 µM
O=C(O)c1ncn2c1C1(CC1)N=C(c1ccccc1F)c1cc(C3CC3)ccc1-2	> 300 µM

Target: GABA-A receptor; anion channel (Rattus norvegicus) (UniProt O09028+P15431+P18506+P18508+P19969+P20236+P23574+P23576+P28471+P28473+P30191+P62813+P63079+P63138+Q91ZM7+Q9ES14)
Assay: Displacement of [3H]flunitrazepam from GABAA receptor in rat brain extract at 10 uM relative to control
Format: tissue-based
Details: not given

Compound	Activity
CCOC(=O)c1ncn2c1C1(CCC1)N=C(c1ccccc1F)c1cc(Br)ccc1-2	83%
O=C1Nc2ccc(Br)cc2C(c2ccccc2F)=NC12CCCC2	13%
O=C(O)c1ncn2c1C1(CCCC1)N=C(c1ccccc1F)c1cc(Br)ccc1-2	2%
O=C(O)c1ncn2c1C1(CC1)N=C(c1ccccc1F)c1cc(Br)ccc1-2	97%
O=C(O)c1ncn2c1C1(CC1)N=C(c1ccccc1F)c1cc(Cl)ccc1-2	18%
O=C1Nc2ccc(Cl)cc2C(c2ccccc2F)=NC12CC2	90%
C#Cc1ccc2c(c1)C(c1ccccc1F)=NC1(CC1)C1C(C(=O)OCC)N=CN21 (centres undefined)	56%
CCOC(=O)c1ncn2c1C1(CCCC1)N=C(c1ccccc1F)c1cc(Br)ccc1-2	19%
O=C(O)c1ncn2c1C1(CCCCC1)N=C(c1ccccc1F)c1cc(Br)ccc1-2	24%
O=C(O)c1ncn2c1C1(CC1)N=C(c1ccccc1F)c1ccccc1-2	74%
CCOC(=O)c1ncn2c1C(C)(C)N=C(c1ccccc1F)c1cc(Br)ccc1-2	78%
O=C(O)c1ncn2c1C1(CCC1)N=C(c1ccccc1F)c1cc(Br)ccc1-2	59%
O=C(O)c1ncn2c1C1(CC1)N=C(c1ccccc1F)c1cc(C3CC3)ccc1-2	58%

Target: GABA-A receptor; anion channel
Assay: Displacement of [3H]flunitrazepam from GABAA receptor in rat brain extract
Format: tissue-based
Details: not given

Compound	IC50
O=C(O)c1ncn2c1C1(CC1)N=C(c1ccccc1F)c1cc(Br)ccc1-2	9 µM
O=C(O)c1ncn2c1C1(CCC1)N=C(c1ccccc1F)c1cc(Br)ccc1-2	1830 µM

Tested on: not listed separately
Assay: Metabolic stability in mouse liver S9 fraction assessed as parent compound remaining at 10 uM measured after 120 mins in presence of NADPH by LC-MS/MS analysis
Format: ADME, subcellular
Details: read-out: Stability

Compound	remaining at 2 h, 10 µM
O=C(O)c1ncn2c1C1(CCCC1)N=C(c1ccccc1F)c1cc(Br)ccc1-2	117%
O=C(O)c1ncn2c1C1(CC1)N=C(c1ccccc1F)c1cc(Br)ccc1-2	120%
O=C(O)c1ncn2c1C1(CC1)N=C(c1ccccc1F)c1cc(Cl)ccc1-2	101%
O=C(O)c1ncn2c1C1(CCCCC1)N=C(c1ccccc1F)c1cc(Br)ccc1-2	111%
O=C(O)c1ncn2c1C1(CC1)N=C(c1ccccc1F)c1ccccc1-2	108%
O=C(O)c1ncn2c1C1(CCC1)N=C(c1ccccc1F)c1cc(Br)ccc1-2	90%
O=C(O)c1ncn2c1C1(CC1)N=C(c1ccccc1F)c1cc(C3CC3)ccc1-2	102%

Tested on: not listed separately
Assay: Metabolic stability in mouse liver S9 fraction assessed as parent compound remaining at 10 uM measured after 120 mins in presence of UDP-glucuronic acid by LC-MS/MS analysis
Format: ADME, subcellular
Details: read-out: Stability
Outline: (§1)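 Liver S9 (human or mouse), protein 0.5 mg/mL, compound 10 µM (from 1 mM DMSO stock), phosphate buffer pH 7.4, […], alamethicin 0.0225 mg/mL final. Preincubated 5 min at 37 °C, then S9 added. Aliquots at 0 and 120 min quenched in cold methanol with 5 µM 4,5-diphenylimidazole internal standard. Parent remaining from LC-MS/MS peak-area ratio. Two independent assays in triplicate (n = 6).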

Compound	remaining at 2 h, 10 µM
O=C(O)c1ncn2c1C1(CCCC1)N=C(c1ccccc1F)c1cc(Br)ccc1-2	92%
O=C(O)c1ncn2c1C1(CC1)N=C(c1ccccc1F)c1cc(Br)ccc1-2	90%
O=C(O)c1ncn2c1C1(CC1)N=C(c1ccccc1F)c1cc(Cl)ccc1-2	98%
O=C(O)c1ncn2c1C1(CCCCC1)N=C(c1ccccc1F)c1cc(Br)ccc1-2	78%
O=C(O)c1ncn2c1C1(CC1)N=C(c1ccccc1F)c1ccccc1-2	99%
O=C(O)c1ncn2c1C1(CCC1)N=C(c1ccccc1F)c1cc(Br)ccc1-2	91%
O=C(O)c1ncn2c1C1(CC1)N=C(c1ccccc1F)c1cc(C3CC3)ccc1-2	95%

Tested on: not listed separately
Assay: Metabolic stability in human liver S9 fraction assessed as parent compound remaining at 10 uM measured after 120 mins in presence of NADPH by LC-MS/MS analysis
Format: ADME, subcellular
Details: liver S9 fraction, read-out: Stability

Compound	remaining at 2 h, 10 µM
O=C(O)c1ncn2c1C1(CCCC1)N=C(c1ccccc1F)c1cc(Br)ccc1-2	114%
O=C(O)c1ncn2c1C1(CC1)N=C(c1ccccc1F)c1cc(Br)ccc1-2	104%
O=C(O)c1ncn2c1C1(CC1)N=C(c1ccccc1F)c1cc(Cl)ccc1-2	103%
O=C(O)c1ncn2c1C1(CCCCC1)N=C(c1ccccc1F)c1cc(Br)ccc1-2	107%
O=C(O)c1ncn2c1C1(CC1)N=C(c1ccccc1F)c1ccccc1-2	106%
O=C(O)c1ncn2c1C1(CC1)N=C(c1ccccc1F)c1cc(C3CC3)ccc1-2	107%

Same assay, conditions: s9, 2 h, 10 µM

Compound	Stability
O=C(O)c1ncn2c1C1(CCC1)N=C(c1ccccc1F)c1cc(Br)ccc1-2	122%

Tested on: not listed separately
Assay: Metabolic stability in human liver S9 fraction assessed as parent compound remaining at 10 uM measured after 120 mins in presence of UDP-glucuronic acid by LC-MS/MS analysis
Format: ADME, subcellular
Details: read-out: Stability
Outline: as §1

Compound	remaining at 2 h, 10 µM
O=C(O)c1ncn2c1C1(CCCC1)N=C(c1ccccc1F)c1cc(Br)ccc1-2	96%
O=C(O)c1ncn2c1C1(CC1)N=C(c1ccccc1F)c1cc(Br)ccc1-2	69%
O=C(O)c1ncn2c1C1(CC1)N=C(c1ccccc1F)c1cc(Cl)ccc1-2	103%
O=C(O)c1ncn2c1C1(CCCCC1)N=C(c1ccccc1F)c1cc(Br)ccc1-2	106%
O=C(O)c1ncn2c1C1(CC1)N=C(c1ccccc1F)c1ccccc1-2	96%
O=C(O)c1ncn2c1C1(CCC1)N=C(c1ccccc1F)c1cc(Br)ccc1-2	113%
O=C(O)c1ncn2c1C1(CC1)N=C(c1ccccc1F)c1cc(C3CC3)ccc1-2	96%

Tested on: not listed separately
Assay: Inhibition of sensorimotor coordination in Swiss Webster mouse at 40 mg/kg, po measured after 10 to 30 mins by rotarod analysis
Format: toxicity, organism-based
Details: in vivo, time 10-30 min
Outline: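 Female Swiss Webster mice, 10 weeks old, trained on rotarod at 15 rpm for 3 min. Single oral gavage, 100 µL, in 2.5% PEG400/97.5% 2% HPMC. Tested 3 min at 10, 30 and 60 min after dosing; fall time recorded at second fall. n = 12, two-way repeated-measures ANOVA with Bonferroni posttest.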

Compound	Activity
O=C(O)c1ncn2c1C1(CCCC1)N=C(c1ccccc1F)c1cc(Br)ccc1-2	Non-Toxic
O=C(O)c1ncn2c1C1(CC1)N=C(c1ccccc1F)c1cc(Br)ccc1-2	Non-Toxic
O=C(O)c1ncn2c1C1(CC1)N=C(c1ccccc1F)c1cc(Cl)ccc1-2	Non-Toxic
O=C(O)c1ncn2c1C1(CCCCC1)N=C(c1ccccc1F)c1cc(Br)ccc1-2	Non-Toxic
O=C(O)c1ncn2c1C1(CC1)N=C(c1ccccc1F)c1ccccc1-2	Non-Toxic
O=C(O)c1ncn2c1C1(CCC1)N=C(c1ccccc1F)c1cc(Br)ccc1-2	Non-Toxic
O=C(O)c1ncn2c1C1(CC1)N=C(c1ccccc1F)c1cc(C3CC3)ccc1-2	Non-Toxic

Tested on: Trachea
Assay: Induction of smooth muscle relaxation in Hartley guinea pig trachea ring assessed as reduction in substance P induced smooth muscle constriction at 25 uM measured after 30 mins
Format: functional, tissue-based
Details: Cavia porcellus

Compound	Activity
O=C(O)c1ncn2c1C1(CC1)N=C(c1ccccc1F)c1cc(Br)ccc1-2	Active
O=C(O)c1ncn2c1C1(CCCCC1)N=C(c1ccccc1F)c1cc(Br)ccc1-2	Active
O=C(O)c1ncn2c1C1(CC1)N=C(c1ccccc1F)c1ccccc1-2	Active

Tested on: Mus musculus
Assay: Induction of bronchodilation in A/J mouse assessed as reduction in sRaw values at 7.2 mg/kg administered as nebulized compound
Format: functional, organism-based
Details: not given
Outline: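 Female A/J mice, no allergen sensitization, trained 5 days in a double-chamber plethysmograph while conscious. Compound nebulized in PBS at 7.2 mg/kg, then five nebulized methacholine challenges (in water). Each nebulization under 1 min, 3 min recording, 1 min pause. sRaw calculated per interval. n = 12, two-way repeated-measures ANOVA against vehicle.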

Compound	Activity
O=C(O)c1ncn2c1C1(CCCC1)N=C(c1ccccc1F)c1cc(Br)ccc1-2	inactive
O=C(O)c1ncn2c1C1(CC1)N=C(c1ccccc1F)c1cc(Br)ccc1-2	Active
O=C(O)c1ncn2c1C1(CCCCC1)N=C(c1ccccc1F)c1cc(Br)ccc1-2	inactive
O=C(O)c1ncn2c1C1(CC1)N=C(c1ccccc1F)c1ccccc1-2	Active
O=C(O)c1ncn2c1C1(CCC1)N=C(c1ccccc1F)c1cc(Br)ccc1-2	inactive
